Experimental data published in the EternaBench riboswitch data.

Tested on: MS2 coat protein
Assay: apparent Kd, MS2 coat protein; higher = weaker binding; RNA-MaP array; FMN 200 µM where present
Outline: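 Green signal from SNAP-549-labelled MS2 coat protein was normalised to red-channel RNA signal and to the median Fmax of control clusters. The protein was titrated from 0.7 or 1.5 nM, doubling to 3 µM, without and then with constant ligand, over designs transcribed by stalled E. coli RNA polymerase on Illumina sequencing-chip clusters, in 100 mM Tris-HCl pH 7.5, 80 mM KCl, 4 mM MgCl2, BSA, DTT, yeast tRNA and Tween-20. The apparent Kd is the median of filtered per-cluster binding-curve fits.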

[1] = designed as: OFF switch for flavin mononucleotide, no ligand
[2] = ligand present: flavin mononucleotide, designed as: OFF switch for flavin mononucleotide
[3] = designed as: ON switch for flavin mononucleotide, no ligand
[4] = ligand present: flavin mononucleotide, designed as: ON switch for flavin mononucleotide

| Sequence | apparent Kd [1] [µM] | apparent Kd [2] [µM] | apparent Kd [3] [µM] | apparent Kd [4] [µM] |
| --- | --- | --- | --- | --- |
| AGUCAGAGCAGAGGAUAUAUACAUGAGGAUCACCCAUGUGACUGACUACGCUAGAAAUAGCAUGUAUAGAAGGCUGCUCUGACA | 0.344 | 0.911 | – | – |
| AGUCAUACAGGAUAUACAUGAGGAUCACCCAUGUUUAUCCUAAAAUAAAAAACCUCAUGUAGAAGGGUAUGACA | 0.0194 | 0.0135 | – | – |
| AGUCCACAUGAGGAUCACCCAUGUCUGGAGAAGACAGGAUAUAAGGAAAAAAAAAAAAACUUAGAAGGGUCAAAAA | – | – | 0.128 | 0.0697 |
| AGUCGGAGCAGAGGAUAUAUACAUGAGGAUCACCCAUGUAAAUGGAAUAGCUGGAAACAGCAAGUAUAGAAGGCUGCUCCGACA | 0.0395 | 0.118 | – | – |
| AGUCGGAGCAGAGGAUAUAUACAUGAGGAUCACCCAUGUGACUGACUACGCUAGAAAUAGCAUGUAUAGAAGGCUGCUCCGACA | 0.388 | 0.946 | – | – |
| AGUGACGAUACAGGAUAUGCUGGACUUUGUCCAGCAGAAGGGUAUUAACAUGAGGAUCACCCAUGUUUCGUCACCAAAUUUAAU | – | – | 0.0395 | 0.00822 |
| AGUGCGUAUGUGAGGAUAUGCUGGUCCUUGGCUCGGCAGAAGGCACAUGAGGAUCACCCAUGUGGUGUCGUACG | 0.0622 | 0.412 | – | – |
| AGUGCUAUGUAGAAGGCAGAUCUGAUUCAGAUCUGAGGAUAUACAUGAGGAUCACCCAUGUUAUGCACCAGCACGAGAGUGCAU | 0.02 | 0.098 | – | – |
| AGUGUCAUCGAGAAGGCCUCAACAUGAGGAUCACCCAUGUUGCAAAAUGGGAGGAUAUCGCGCGUUAAAAUACGUUUCGUAGCA | – | – | 0.0424 | 0.0167 |
| AGUGUCAUCGAGAAGGCCUCAACAUGAGGAUCACCCAUGUUGCCAAAAGGGAGGAUAUCGAUGAUACAGCUACGUUUCGUAGCA | – | – | 0.00415 | 0.00434 |
| AGUGUCAUCGAGAAGGCCUCAACAUGAGGAUCACCCAUGUUGUAAUAUGGGAGGAUAUCGAUGAUACAGCUACGUUUCGUAGCC | – | – | 0.0195 | 0.00591 |
| AGUGUCAUCGAGAAGGCCUUAACAUGAGGAUCACCCAUGUUGUAAUAUGGGAGGAUAUCGAUGAUACAGCUACGUUUCGUAGCA | – | – | 0.0101 | 0.00571 |
| AGUGUGUGGCAGGAUAUUCCGGUCGUGAGUCGGGAAGAAGGGUCUACAUGAGGAUCACCCAUGUGAGCGGUUGA | 0.317 | 0.36 | – | – |
| AGUUAAUAUCGAGGAUAUGUCUAGACACAUGAGGAUCACCCAUGUAUGUGUAUAGAAGGCGAUAUUAACAGCAUGUUACAUGCG | – | – | 0.039 | 0.0161 |
| AGUUAUCAUGUAGGAUAUGCUUGAGGUAAGAAAGCAGAAGGACAUGAGGAUCACCCAUGUUAAUGAUACAGAUUUUAGUUUCUU | 0.0329 | 0.201 | – | – |
| AGUUCCUCCGCAGGAUAUGUGCUCUUUAUCACAUGAGGAUCACCCAUGUCAGCCUAAACGGCGAGACAGAAGGGUGGUGGUGCC | – | – | 0.172 | 0.177 |
| AGUUGGCGAGGAUAUACAUGAGGAUCACCCAUGUGAAAUAUAAGAGUGAGGAAGAAAAGUAGAAGGCGCUGACA | 0.0998 | 0.13 | – | – |
| AGUUGGCGAGGAUAUACAUGAGGAUCACCCAUGUGAGAGAAAAAAAGGAGAAAAAAAAGUAGAAGGCGCUGACA | 0.0375 | 0.12 | – | – |
| AGUUUACAUGAGGAUCACCCAUGUGAGGAUAUGGAAUCGCUGGCCGUAGCCAGUGGUUCCAGAAGGCGCGUGAU | 0.099 | 0.187 | – | – |
| AGUUUAUAUCGAGGAUAUAAGUCUAGGACAUGAGGAUCACCCAUGUAUGUCUUAGAAGGCGAUAUAAACAGCCUGUUACAGGCA | – | – | 0.0315 | 0.00704 |
| AUAAAACAUGAGGAUCACCCAUGUAAUAAGAACCGAGGAUAUGGAAAUAAUAAUAAUAAACCAGAAGGUGGUGAUC | – | – | 0.146 | 0.326 |
| AUAAAACAUGAGGAUCACCCAUGUAGACAUAUGGGAGGAUAUACUAGAUCGAAAGAUCUAGUAGAAGGCCUUUAUG | – | – | 0.0442 | 0.0208 |
| AUAAAACGAGGAUAUGCUGGGCUUCUGUGAUGCAUAUGCUCACAUGAGGAUCACCCAUGUAGAAGGUGUAAAAU | 0.278 | 0.289 | – | – |
| AUAAAAGUAGGAUAUUGACUGAUCGACAUGAGGAUCACCCAUGUGGUGCUGUGCGGUAUUCAAGAAGGGCUAAAAU | 0.0218 | 0.0322 | – | – |
| AUAAAUCAUGUAGGAUAUGCGUGGCGAAGCUAUGCAGAAGGACAUGAGGAUCACCCAUGUCGUUCCGUCUGCGUACAGACGGAA | 0.0338 | 0.306 | – | – |
| AUAAGCUCGUCAGGAUAUACGUCACUGUUUCGGCAGUGAGGUAUGAUCACAUGAGGAUCACCCAUGUAGAAGGGACGAGCUUAU | 0.00524 | 0.00829 | – | – |
| AUAAGCUCGUCAGGAUAUGCAACACUGUGUAAGCAGUGUGGUAUGAUCACAUGAGGAUCACCCAUGUAGAAGGGACGAGCUUAU | 0.00653 | 0.0269 | – | – |
| AUAAUGUGAGGAUAUAUGUAUCACGGUGAUACACCGUGAUGAUAGAAGGUACAUGAGGAUCACCCAUGUAGGGC | 0.0366 | 0.0727 | – | – |

| Sequence | apparent Kd [1] [µM] | apparent Kd [2] [µM] | apparent Kd [3] [µM] | apparent Kd [4] [µM] |
| --- | --- | --- | --- | --- |
| AUAAUUUUAUAUAUCAUUUUAAUCAGAAGGCAUAACAUGAGGAUCACCCAUGUAUAUUAUAGUUAUGAGGAUAUGAUUUGGUUA | 0.0116 | 0.0109 | – | – |
| AUAAUUUUAUAUUUCUUUUUAUUCAGAAGGCAUAACAUGAGGAUCACCCAUGUAAAUUAAUGUUAUGAGGAUAUGAUUUGGUUA | 0.0242 | 0.105 | – | – |
| AUACAUGAGGAUCACCCAUGUAAUUAAUUAACUUGUAAGAUCAAGGAUAUCAGCUCGAUUAGAGCUGAGAAGGUGAUCACAUGU | – | – | 0.26 | 0.253 |
| AUACAUGAGGAUCACCCAUGUUACAUGGCCUUGAUAGAUUGUAGAAGGAUGUUAUUAUUUUUUUCAUAGGAUAUACUAUUUAGU | 0.12 | 0.105 | – | – |
| AUACAUGAGGAUCACCCAUGUUACAUGGGCUAGUUUUAACGUAGAAGGAUGUUAUUAUUAUUAGCAUAGGAUAUACAAUUUGAA | 0.274 | 0.248 | – | – |
| AUACAUGAGGAUCACCCAUGUUACUGGGUCUUAAUAGAACGUAGAAGGAUGAUUUUAUAAAUAACAUAGGAUAUACAAUAUUGU | 0.181 | 0.105 | – | – |
| AUACCUUAUGAGAAGGCGGUCAUGAAACAUGAUCGAGGAUAUCAUGUAAACAUGAGGAUCACCCAUGUAUGGGUAUUAUGGUAA | – | – | 0.0448 | 0.0102 |
| AUACUAAAUGAAGGAUAUCUAAGCAUAAACCUGAGAGAAGGUCAUUUUUACAUGAGGAUCACCCAUGUUGUGAUUAAUGGGUAA | 0.201 | 0.366 | – | – |
| AUACUAAAUGAAGGAUAUCUAAGCAUACACCUGAGAGAAGGUCAUUUUUACAUGAGGAUCACCCAUGUUGUGGUUAAUGGGUUA | 0.29 | 0.374 | – | – |
| AUACUCAAUGAAGGAUAUCUCAGCAUAAACCUGAGAGAAGGUCAUUGUUACAUGAGGAUCACCCAUGUUGUAGUUAAUGGGUAA | 0.504 | 0.573 | – | – |
| AUACUCAUGUAAGGAUAUGCAGCCGUCUCGGCUGCAGAAGGUACUAUAAUACAUGAGGAUCACCCAUGUCUCUCGCAUUGCGAG | – | – | 0.562 | 0.0937 |
| AUACUUAAUGAAGGAUAUCUCAGCAUAAACCUGAGAGAAGGUCAUUGUUACAUGAGGAUCACCCAUGUUGUAGUUAAUGGGUAA | 0.421 | 0.413 | – | – |
| AUAGAAAGAUUAAUAUGAUUACAUGAGGAUCACCCAUGUAUAUAGGAUAUCGACGUCAAUGACGUCGAGAAGGAUAUACAUAAU | 0.0276 | 0.0904 | – | – |
| AUAGGCCUAGGAUAUACAUGAGGAUCACCCAUGUUAAUAAUUCGAUCAUGAUAAACGUGUAGAAGGAGGAAUAA | 0.0329 | 0.0369 | – | – |
| AUAUAGAUGGUCAGGAUAUGCUAGUGGUAACAGUAGCAGAAGGGACAUGAGGAUCACCCAUGUGGGUCCUGCUC | 0.0223 | 0.064 | – | – |
| AUAUAUACCCAGAAGGUGCCAGCGAGAGCUGCACAUGAGGAUCACCCAUGUUGUCGGUGACGACGCAAGGAUAUGGGUAUAUAU | – | – | 0.0252 | 0.00786 |
| AUAUCUAUGUAAGGAUAUAGAUGAUAUACGCCUCCGACAUGAGGAUCACCCAUGUUAUAUUUUGUCUAGAAGGUACAUUGUCGG | – | – | 0.168 | 0.17 |
| AUAUCUCCCUAGAAGGUGUAACGACAAUUGCAUCACGUAGUUGGCGUAGCAAGGAUAUGGGACAUGAGGAUCACCCAUGUGGAU | – | – | 0.0159 | 0.00888 |
| AUAUGAAAGAUAGGAUAUACUGAGGUUGAAUGGGUAGAAGGAUCGAUAGGGAAGAAUACAUGAGGAUCACCCAUGUUGUGGAUU | – | – | 0.0817 | 0.0519 |
| AUAUGAAAGAUAGGAUAUACUGAGGUUGAAUGGGUAGAAGGAUCGAUAGUGGAGAAUACAUGAGGAUCACCCAUGUUGUGGAUU | – | – | 0.828 | 0.353 |
| AUAUUACGAGGAUAUCGUUUUUAUCACAUGAGGAUCACCCAUGUAAUUUAUGUUUCGUUUCGAGAAGGCGUAAGUU | 0.0198 | 0.022 | – | – |
| AUAUUCUAGAUAGGAUAUACUGAGGUUGAAUGGGUAGAAGGAUCGUGAGAGUGGACUACAUGAGGAUCACCCAUGUUGUUUAUU | – | – | 0.0616 | 0.059 |
| AUCAGCUCGUCAGGAUAUACGUCACUGCAUCAGCAGUGUGGUAAGAUCACAUGAGGAUCACCCAUGUAGAAGGGACGAGCUGAU | 0.0229 | 0.139 | – | – |
| AUCAGCUCGUCAGGAUAUACGUCACUGCGCCAGCAGUGUGGUAAGAUCACAUGAGGAUCACCCAUGUAGAAGGGACGAGCUGAU | 0.015 | 0.242 | – | – |
| AUCAGCUCGUCAGGAUAUACGUCACUGCGGCAGCAGUGUGGUAAGAUCACAUGAGGAUCACCCAUGUAGAAGGGACGAGCUGAU | 0.0131 | 0.26 | – | – |
| AUCAGCUCGUCAGGAUAUACGUCACUGCGUCAGCAGUGUGGUAAGAUCACAUGAGGAUCACCCAUGUAGAAGGGAAGAGCUGAU | 0.0151 | 0.232 | – | – |
| AUCAGCUCGUCAGGAUAUACGUCACUGCGUCAGCAGUGUGGUAAGAUCACAUGAGGAUCACCCAUGUAGAAGGGACGAGCUGCU | 0.014 | 0.264 | – | – |
